Screens: PubChem BioAssay, Sanford-Burnham Center for Chemical Genomics
TNAP inh no acc – inhibitors of human TNAP without phosphate acceptor | 200,000 tested, 0.26% active | purified TNAP, CDP-star luminescence, 30 min | P05186 | inhibition, % at 20 µM;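 active means tissue-nonspecific alkaline phosphatase inhibition above about 50% at 20 µM in the single-dose screen, limit read from the data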
Target sequence (P05186 whole entry, looked up): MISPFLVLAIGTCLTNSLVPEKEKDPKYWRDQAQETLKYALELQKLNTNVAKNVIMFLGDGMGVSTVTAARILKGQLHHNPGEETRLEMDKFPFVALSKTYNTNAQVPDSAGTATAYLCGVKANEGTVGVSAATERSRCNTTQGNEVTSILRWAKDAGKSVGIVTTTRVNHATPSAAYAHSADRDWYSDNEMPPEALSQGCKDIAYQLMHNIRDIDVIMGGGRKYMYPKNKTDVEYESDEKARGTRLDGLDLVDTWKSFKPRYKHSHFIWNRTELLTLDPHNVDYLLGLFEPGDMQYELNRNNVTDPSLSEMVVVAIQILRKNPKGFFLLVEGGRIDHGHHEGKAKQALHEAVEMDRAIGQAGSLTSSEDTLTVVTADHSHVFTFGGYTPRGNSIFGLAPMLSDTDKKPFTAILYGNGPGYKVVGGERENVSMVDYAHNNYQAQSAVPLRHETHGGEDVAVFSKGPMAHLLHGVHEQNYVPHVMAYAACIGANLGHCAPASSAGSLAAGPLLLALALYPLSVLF
TNAP inh hi DEA – TNAP (human) inhibition, high acceptor. P05186. purified TNAP, CDP-star luminescence, 1 M DEA. inhibition, % at 20 µM. 200,000 tested, 0.03% active. AID 1135;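 active means over 50% inhibition of tissue-nonspecific alkaline phosphatase at 20 µM in the single-dose screen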
PMI act hi M6P – activators of human phosphomannose isomerase at near-saturating mannose 6-phosphate. P34949. coupled PMI enzyme assay, resazurin fluorescence, 20 min; hits give high values; 1 = untreated enzyme, 0 = substrate-free blank. activation factor at 20 µM. 190,000 tested, 0.34% active;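 active means activation factor of 2 or more at 20 µM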
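Material: human phosphomannose isomerase with PGI, G6PDH, diaphorase coupling enzymes. Quantity: 15 ng/mL PMI. Medium: HEPES pH 7.4 buffer with MgCl2 and Tween-20. Reagent: Near-saturating mannose-6-phosphate, 1.0 mM. Compound: 20 µM single dose. Times: enzyme reaction with compound 20 min at room temperature. Detection: resorufin fluorescence at Ex 544/Em 590 nm.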
PMI activator – phosphomannose isomerase (human) activation; purified human PMI, coupled resazurin fluorescence, 20 min; hits give high values; 1 = vehicle control, 0 substrate-free wells; activation factor at 20 µM; 190,000 tested, 0.005% active; AID 1214;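 active means activation factor of 2 or more at 20 µM, relative to plate controls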
TNAP act hiacc – TNAP (human) activation, high acceptor | 200,000 tested, under 10 active | activation factor at 20 µM | AID 1136 | purified TNAP, CDP-star luminescence, 1 M DEA, 30 min; hits give high values; 0 = EDTA background, 1 = DMSO-only activity;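 active means activation factor at least 2 at 20 µM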
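Test system – human TNAP · Doses – 20 µM single point · Incubation – 30 min, room temperature · Signal – luminescent substrate turnover signal · Read-out basis – activation factor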
Each line names hits and unclear results; the compound was inactive in the other large screens. Sampled rows, rich in hits. Any-hit rate of the full collection: about 0.6%.

COc1ccccc1-c1nc(SCC(=O)O)n[nH]1	none
C=CCN(C(=O)C1=NN(C2CCS(=O)(=O)C2)C(=O)CC1)c1nc(-c2ccc([N+](=O)[O-])cc2)cs1 (configuration not stated)	none
COc1ccc(NC(=O)CCS(=O)(=O)c2ccccc2Cl)cc1S(=O)(=O)Nc1ccc(Cl)cc1	none
CCn1c(-c2ccc(C)cc2)n[nH]c1=S	TNAP inh no acc 51.8
CSc1n[nH]c(NCc2cccs2)n1	TNAP inh no acc 56
Fc1cccc(C2NN=C(c3ccccc3)S2)c1 (configuration not stated)	none
CCc1cc(/C(Cc2csc(C)n2)=N/O)c(O)cc1O	none
O=C(Nc1nc2ccccc2s1)NC1CCCCC1	none
CCOc1ccc(-c2n[nH]c(C(=O)NN)c2C)cc1	TNAP inh no acc 82
C/C(=N\NC(=O)c1cccc(N/N=C(\C)c2cc(O)ccc2O)c1)c1cc(O)ccc1O	TNAP inh no acc 75.9, PMI act hi M6P 3
C/C(=N\Nc1nc2ccccc2s1)c1cccs1	none
Oc1ccccc1/C=N/Nc1ncc(Br)cn1	none
Cc1nn(C)c(C)c1C1Nc2ccccc2C(=O)N1O (configuration not stated)	PMI act hi M6P 2
CCc1cc2c3c(c1)C(C)CC(C)(C)N3C(=O)C2=O (configuration not stated)	none
COc1ccccc1C(=O)N1CCN(Cc2cn[nH]c2-c2ccc(F)cc2F)CC1	TNAP inh no acc 86
O=C1NN=C(CSc2n[nH]c(=S)s2)CS1	PMI act hi M6P 2.1
C=C1c2cc(C)ccc2NC(=O)N1c1ccc(C)cc1	PMI act hi M6P 2.4
COc1ccc(CN2CCC(N3CCC(C(=O)N4CCOCC4)CC3)CC2)c(F)c1	none
Oc1ccc(N=Nc2n[nH]c(-c3ccc(Br)cc3)n2)cc1	TNAP inh no acc 74.9
O=C(NNc1ccccc1)C(CCO)C(=O)NNc1ccccc1	PMI act hi M6P 2.4
CN(/C(=N\S(=O)(=O)c1ccccc1)c1ccccc1)c1ccc(O)cc1	none
O=C(Cc1ccccc1)Nc1cccc(N2C(=O)C=CC2=O)c1	PMI act hi M6P 2.1
COc1ccc(C2NC(=O)CS2)cc1OC (configuration not stated)	none
O=C(Oc1ccc(/C=N/O)cc1)c1ccccc1	none
CCCc1n[nH]c2c1C(=O)CC(C)(C)C2	TNAP inh no acc 64
Cc1nn(C)cc1C1Nc2ccccc2C(=O)N1O (configuration not stated)	PMI act hi M6P 2.2
O=C(Nc1ccccc1)N1CCc2scc[n+]2-c2ccccc21	TNAP inh no acc 69.7
O=C(CSc1n[nH]c(-c2ccccc2Cl)n1)NCc1cccc(C(=O)O)c1	TNAP inh no acc 93
Cn1cc(/C=N/Nc2ccccc2)c2ccccc21	PMI act hi M6P 2.5
Oc1ccc(N=Nc2n[nH]c(-c3ccccc3)n2)cc1	TNAP inh no acc 74.4
Fc1ccc(N/N=C/c2ccc(N3CCOCC3)cc2)c(F)c1	PMI act hi M6P 2.2
C=C(C)CNC(=S)Nc1cccc(N)n1	none
COc1ccc(-c2[nH]ncc2CN2CCC(OCc3ccccc3)CC2)c(F)c1	none
COc1cccc2cc(C(C)OC(=O)Nc3ccc(C)cc3)oc12 (configuration not stated)	none
O=C(C1=C[C@@H]2[C@H]3C(=O)N(c4ccccc4Cl)C(=O)[C@H]3[C@@H](C(=O)c3ccc(Cl)cc3)N2C=C1)c1ccccc1	none
COc1ccc(-c2[nH]ncc2C=O)cc1OC	none
CCN(CC)c1ccc(C(=O)OCC(=O)Nc2ccccc2-c2ccccc2)cc1	none
COc1ccc(-c2[nH]ncc2CN2CCCO2)c(F)c1	TNAP inh no acc 64
C[C@@H]1O[C@@H](Oc2c(-c3cc(O)c(O)c(O)c3)oc3cc(O)cc(O)c3c2=O)[C@H](O)[C@H](O)[C@H]1O	TNAP inh no acc 52
COCCCn1c(=NC(=O)c2ccncc2)c(C#N)cc2c(=O)n3cccc(C)c3nc21	none
Cc1cc(C)nc(NN2C(=O)/C(=C/c3ccc(O)cc3)SC2=S)n1	TNAP inh no acc 93.8
Cc1ccc(C2=NNC(c3cccc(F)c3)S2)cc1 (configuration not stated)	PMI act hi M6P 2.1
Cc1ccsc1C1Nc2ccccc2C(=O)N1O (configuration not stated)	none
NC(=O)c1ccsc1NC(=O)c1coc2ccccc2c1=O	none
O=C(O)c1cc(N/N=C/c2ccc(OCc3ccccc3)cc2)ccc1Cl	PMI act hi M6P 2.5
COc1ccc(C(=O)c2ccc(CC(=O)O)s2)cc1	PMI act hi M6P 2.4
O=C(N/N=C\C=C\c1ccc2c(c1)OCO2)C1COc2ccccc2O1 (configuration not stated)	none
COc1ccc(-c2cc(N3C(=O)Nc4ccccc4N3O)n[nH]2)cc1OC	none
O=C(O)c1ccc(N/N=C/c2cccc(F)c2)cc1	PMI act hi M6P 2.9
O=c1c(/C=N/Nc2ccccc2)c(Sc2nnnn2-c2ccccc2)nc2ccccn12	PMI act hi M6P 2
C=CCN(Cc1nc(-c2ccc(OC)c(OC)c2)oc1C)C1CCS(=O)(=O)C1 (configuration not stated)	none (no result: PMI act hi M6P, PMI activator)
O=C(CCCSc1nnc(Nc2ccccc2F)s1)N1CCOCC1	none
CC(=O)C1=C(C)NC(=O)CC1c1ccc(Br)cc1 (configuration not stated)	none
CCOC(=O)c1c(C)c(/C=N/Nc2ccccc2)n(C)c1C	PMI act hi M6P 2.5
C/C(=N\Nc1cccc(Cl)c1)c1ccncc1	PMI act hi M6P 2.3
Cn1cccc1C(=O)OCC(=O)NC1CCS(=O)(=O)C1 (configuration not stated)	none
O=S(=O)(Nc1ccc(N2CCOCC2)cc1)c1ccc(F)cc1F	none
Brc1cccc(-c2n[nH]c(-c3ccccc3)n2)c1	TNAP inh no acc 57
CCCCCC(=O)N/N=C(\C)c1ccccn1	none
O=C(Cc1ccccc1)NC(NNc1ccccc1)(C(F)(F)F)C(F)(F)F	PMI act hi M6P 2.5
Cc1cc(=S)c2cccc(C)c2[nH]1	PMI act hi M6P 2.7
Cc1cccc(-c2cc3nc(C)cc(NCCCN(C)C)n3n2)c1	TNAP inh no acc 53.1
Cc1c(Br)c([N+](=O)[O-])nn1CC(=O)N(C)Cc1ccccc1	none
Cc1ccc(-c2nnc(Cc3ccc([N+](=O)[O-])cc3)o2)cc1	none
CCN(CC)c1ccc(N2C(=O)/C(=C/c3cccs3)SC2=S)cc1	none
Cc1cccc(N(C(=O)CCC(=O)Nc2nccs2)C(C(=O)NC(C)(C)C)c2ccc(O)cc2)c1 (configuration not stated)	none
O=c1c(OC2OC(CO)C(O)C(O)C2O)c(-c2ccc(O)c(O)c2)oc2cc(O)cc(O)c12 (configuration not stated)	none
C=CCSc1nnc(CNC(=O)c2ccccc2C)n1C(C)C	none
COc1ccc(-c2[nH]ncc2CN(Cc2nccn2C)C(C)C)c(F)c1	none
